Data published in ChEMBL document CHEMBL1125594 (J Med Chem, 1991).

Experiments:
[1] = system: Nucleic Acid; experiment: Antitumor potency on human ovarian 2780 cell lines.; assay type: functional
Method in brief: (§1)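 Human lines kept in RPMI-1640 with 5% FBS, L-glutamine and penicillin/streptomycin; seeded as single-cell suspensions at 2000 (MCF-7), 500 (WiDr) or 750 (2780) cells/well. Drugs in DMSO, serially diluted in PBS pH 7.4 in half-log steps, were added on day 2 (final DMSO ≤0.1%). Exposure 6 days at 37 °C, 5% CO2. MTT was added for 4 h, formazan dissolved in DMSO, A570 read as % of untreated control. 6 wells per concentration, ≥2 assays, IC50s averaged.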

[2] = system: Nucleic Acid; experiment: Antitumor potency on human breast MCF-7 cell lines.; assay type: functional, cell-based; conditions: MCF7; method in brief: as §1
[3] = system: Nucleic Acid; experiment: Antitumor potency on human colon WIDR cell lines.; assay type: functional, cell-based; method in brief: as §1
[4] = system: P388; experiment: Antitumor potency on P388 leukemia cells in culture; assay type: functional, cell-based; conditions: Mus musculus
Method in brief: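 P388 cells (ATCC CCL-46) plated as a single-cell suspension at 300 cells/well. Drugs in DMSO, serially diluted in PBS pH 7.4 in half-log steps, were added on day 1 (final DMSO ≤0.1%). Exposure 6 days at 37 °C, 5% CO2. MTT was added for 4 h, formazan dissolved in DMSO, absorbance read at 570 nm as % of untreated control. 6 wells per concentration, ≥2 assays, IC50 averaged.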

[5] = organism: Mus musculus; experiment: Minimum effective dose was measured against P388 leukemia in mice.; assay type: functional

Compound	IC50 [1] [nM]	IC50 [2] [nM]	IC50 [3] [nM]	IC50 [4] [nM]	MED [5]
CO[C@@]12C(COC(N)=O)C3=C(C(=O)C(C)=C(OCc4ccccc4)C3=O)N1CC1NC12 (some centres undefined)	0.26	1.43	0.13	0.018	0.24 µmol/kg
COCCOCCOC1=C(C)C(=O)C2=C(C1=O)C(COC(N)=O)[C@@]1(OC)C3NC3CN21 (some centres undefined)	4.57	8.22	4.57	4.1	0.11 µmol/kg
CO[C@@]12C(COC(N)=O)c3c(O)c(/N=C4\C=CC(=O)C([N+](=O)[O-])=C4)c(C)c(O)c3N1CC1NC12 (some centres undefined)	10.8	22.7	25.5	–	–
CO[C@@]12C(COC(N)=O)C3=C(C(=O)C(C)=C(OC4CC4)C3=O)N1CC1NC12 (some centres undefined)	0.56	1.12	0.21	0.63	0.13 µmol/kg
CO[C@@]12C(COC(N)=O)C3=C(C(=O)C(C)=C(NCCc4ccccn4)C3=O)N1CC1NC12 (some centres undefined)	77.4	22.8	26.2	53.5	–
CO[C@@]12C(COC(N)=O)C3=C(C(=O)C(C)=C(NCCc4ccco4)C3=O)N1CC1NC12 (some centres undefined)	59.5	36.6	40.3	26.6	–
CO[C@@]12C(COC(N)=O)C3=C(C(=O)C(C)=C(Nc4ccc(I)cc4)C3=O)N1CC1NC12 (some centres undefined)	1.6	2.84	0.63	1.62	–
CO[C@@]12C(COC(N)=O)C3=C(C(=O)C(C)=C(OCCOCCO)C3=O)N1CC1NC12 (some centres undefined)	36.6	80.6	25.8	18.7	0.3 µmol/kg
CO[C@@]12C(COC(N)=O)C3=C(C(=O)C(C)=C(Nc4ccc(Br)cc4)C3=O)N1CC1NC12 (some centres undefined)	1.84	2.66	1.19	1.92	–
CO[C@@]12C(COC(N)=O)c3c(O)c(N=C4C=CC(=O)C=C4)c(C)c(O)c3N1CC1NC12 (some centres undefined)	16.4	16.9	6.3	5.86	–
CO[C@@]12C(COC(N)=O)c3c(O)c(N=C4C=CC(=N)C=C4)c(C)c(O)c3N1CC1NC12 (some centres undefined)	50	13.1	28.8	18.8	–
CO[C@@]12C(COC(N)=O)C3=C(C(=O)C(C)=C(OCCSSCCO)C3=O)N1CC1NC12 (some centres undefined)	1.36	3.92	1.48	1.87	0.026 µmol/kg
CO[C@@]12C(COC(N)=O)C3=C(C(=O)C(C)=C(OCCO)C3=O)N1CC1NC12 (some centres undefined)	6.85	3.69	4.22	0.71	0.017 µmol/kg
CO[C@@]12C(COC(N)=O)C3=C(C(=O)C(C)=C(OCC4CCC4)C3=O)N1CC1NC12 (some centres undefined)	0.27	0.21	0.19	0.41	0.99 µmol/kg
CO[C@@]12C(COC(N)=O)C3=C(C(=O)C(C)=C(OCCSc4ccccc4)C3=O)N1CC1NC12 (some centres undefined)	0.53	1.4	0.15	1.21	6.73
CO[C@@]12C(COC(N)=O)C3=C(C(=O)C(C)=C(NCCCO)C3=O)N1CC1NC12 (some centres undefined)	76.4	132	102	459	–
CO[C@@]12C(COC(N)=O)c3c(O)c(/N=C4\C=CC(=O)C(I)=C4)c(C)c(O)c3N1CC1NC12 (some centres undefined)	29	16.3	6.52	–	–
CO[C@@]12C(COC(N)=O)C3=C(C(=O)C(C)=C(Nc4cccc(I)c4)C3=O)N1CC1NC12 (some centres undefined)	1.68	1.87	0.21	1.42	–
CO[C@@]12C(COC(N)=O)C3=C(C(=O)C(C)=C(Nc4ccccc4)C3=O)N1CC1NC12 (some centres undefined)	2.6	1.32	1.09	1.71	–
CO[C@@]12C(COC(N)=O)C3=C(C(=O)C(C)=C(Nc4ccc5[nH]ccc5c4)C3=O)N1CC1NC12 (some centres undefined)	3.1	1.1	1.07	–	–
CO[C@@]12C(COC(N)=O)C3=C(C(=O)C(C)=C(OCCOc4ccccc4)C3=O)N1CC1NC12 (some centres undefined)	0.16	0.72	0.12	0.082	3.5 µmol/kg
C#CCNC1=C(C)C(=O)C2=C(C1=O)C(COC(N)=O)[C@@]1(OC)C3NC3CN21 (some centres undefined)	2.1	4.4	3.9	9.7	–
CO[C@@]12C(COC(N)=O)c3c(O)c(/N=C4/C=CN=N4)c(C)c(O)c3N1CC1NC12 (some centres undefined)	38.5	72.4	13	15.5	–
CO[C@@]12C(COC(N)=O)C3=C(C(=O)C(C)=C(OCC4CC4)C3=O)N1CC1NC12 (some centres undefined)	0.45	0.51	0.16	0.31	1.03 µmol/kg
CO[C@@]12C(COC(N)=O)C3=C(C(=O)C(C)=C(Nc4nc(C)cs4)C3=O)N1CC1NC12 (some centres undefined)	1.74	3.13	1.32	0.5	–
CO[C@@]12C(COC(N)=O)C3=C(C(=O)C(C)=C(Nc4ccc([N+](=O)[O-])cc4)C3=O)N1CC1NC12 (some centres undefined)	0.59	1.53	0.42	0.44	–
CO[C@@]12C(COC(N)=O)C3=C(C(=O)C(C)=C(Nc4ccc(F)cc4)C3=O)N1CC1NC12 (some centres undefined)	3.03	1.77	1.63	3.03	–
COC1=C(C)C(=O)C2=C(C1=O)[C@@H](COC(N)=O)[C@@]1(OC)[C@H]3N[C@H]3CN21 [MITOMYCIN A]	0.22	0.63	0.052	0.24	0.14 µmol/kg
CO[C@@]12[C@H](COC(N)=O)C3=C(C(=O)C(C)=C(N)C3=O)N1C[C@@H]1N[C@@H]12 [MITOMYCIN]	14.8	32.2	13	50.8	–
